Experimental data: ChEMBL document CHEMBL1124937 (J Med Chem, 1990)

target: Beta-2 adrenergic receptor (Mus musculus, UniProt P18762); experiment: Ki value was determined by accumulation of c-AMP in S-49 mouse lymphoma cells (Beta2).; assay type: cell-based
Outline: (§1)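 Antagonist Ki from in vitro inhibition of cyclic AMP accumulation, with cAMP quantified by radioimmunoassay. Cells were prepared as in the group's earlier work. Ki was calculated with the Cheng–Prusoff equation. The four single stereoisomers of each derivative, the stereoisomeric mixture and the parent drug were tested. Relative potency is given versus the parent drug.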

Chain of Beta-2 adrenergic receptor (P18762 whole entry): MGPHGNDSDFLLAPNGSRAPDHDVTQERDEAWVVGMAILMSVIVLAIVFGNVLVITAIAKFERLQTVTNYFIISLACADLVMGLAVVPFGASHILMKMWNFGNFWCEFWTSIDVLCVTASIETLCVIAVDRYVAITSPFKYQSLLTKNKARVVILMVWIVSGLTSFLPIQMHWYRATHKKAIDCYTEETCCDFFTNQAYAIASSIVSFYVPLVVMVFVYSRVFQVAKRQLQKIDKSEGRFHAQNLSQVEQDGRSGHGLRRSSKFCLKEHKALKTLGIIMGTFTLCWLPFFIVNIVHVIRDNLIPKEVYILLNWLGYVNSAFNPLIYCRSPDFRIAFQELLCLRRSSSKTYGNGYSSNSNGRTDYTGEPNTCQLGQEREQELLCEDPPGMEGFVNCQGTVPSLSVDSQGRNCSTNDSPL

SMILES | Ki
C[C@H](CCCCC(=O)Nc1ccc(C(F)(F)F)cc1)NC[C@H](O)COc1cccc2ccccc12 | 45900 nM
CC(CCCCC(=O)Nc1ccc(C(F)(F)F)cc1)NCC(O)COc1cccc2ccccc12 (stereo unspecified) | 78000 nM
C[C@H](CCCCC(=O)Nc1ccc(C(F)(F)F)cc1)NC[C@@H](O)COc1cccc2ccccc12 | 130000 nM
Cc1ccc(NC(=O)CCCC[C@@H](C)NC[C@@H](O)COc2cccc3ccccc23)cc1 | 195000 nM
CC(=O)Nc1ccc(OC[C@H](O)CN[C@H](C)CCCCC(=O)Nc2ccc(C)cc2)cc1 | 53600 nM
CC(=O)Nc1ccc(OC[C@H](O)CN[C@@H](C)CCCCC(=O)Nc2ccc(C(F)(F)F)cc2)cc1 (mixture of isomers) | 62000 nM
Cc1ccc(NC(=O)CCCC[C@H](C)NC[C@@H](O)COc2cccc3ccccc23)cc1 (racemic) | 195000 nM
C[C@@H](CCCCC(=O)Nc1ccc(C(F)(F)F)cc1)NC[C@@H](O)COc1cccc2ccccc12 (racemic) | 179000 nM

Now from value to compound:

Ki | SMILES
43300 nM | Cc1ccc(NC(=O)CCCCC(C)NCC(O)COc2cccc3ccccc23)cc1 (stereo unspecified)
810 nM | CC(=O)Nc1ccc(OC[C@@H](O)CN[C@H](C)CCCCC(=O)Nc2ccc(C)cc2)cc1
146 nM | CC(=O)Nc1ccc(OC[C@@H](O)CN[C@H](C)CCCCC(=O)Nc2ccc(C(F)(F)F)cc2)cc1
2170 nM | CC(=O)Nc1ccc(OC[C@H](O)CN[C@H](C)CCCCC(=O)Nc2ccc(C(F)(F)F)cc2)cc1
9240 nM | CC(=O)Nc1ccc(OC[C@H](O)CN[C@@H](C)CCCCC(=O)Nc2ccc(C)cc2)cc1
390 nM | CC(=O)Nc1ccc(OCC(O)CNC(C)CCCCC(=O)Nc2ccc(C(F)(F)F)cc2)cc1 (stereo unspecified)
9070 nM | Cc1ccc(NC(=O)CCCC[C@@H](C)NC[C@H](O)COc2cccc3ccccc23)cc1
1180 nM | CC(=O)Nc1ccc(OCC(O)CNC(C)CCCCC(=O)Nc2ccc(C)cc2)cc1 (stereo unspecified)
2850 nM | CC(=O)Nc1ccc(OC[C@@H](O)CN[C@@H](C)CCCCC(=O)Nc2ccc(C(F)(F)F)cc2)cc1
15600 nM | CC(=O)Nc1ccc(OC[C@@H](O)CN[C@@H](C)CCCCC(=O)Nc2ccc(C)cc2)cc1
41000 nM | Cc1ccc(NC(=O)CCCC[C@H](C)NC[C@H](O)COc2cccc3ccccc23)cc1
39000 nM | C[C@@H](CCCCC(=O)Nc1ccc(C(F)(F)F)cc1)NC[C@H](O)COc1cccc2ccccc12

species on record: Rattus norvegicus; experiment: Biological activity in vitro, Ki value was determined by accumulation of c-AMP in rat fat cells (Beta1).; assay type: functional, cell-based; outline: as §1

SMILES | Ki
CC(=O)Nc1ccc(OC[C@@H](O)CN[C@H](C)CCCCC(=O)Nc2ccc(C)cc2)cc1 | 260 nM
CC(=O)Nc1ccc(OC[C@@H](O)CN[C@H](C)CCCCC(=O)Nc2ccc(C(F)(F)F)cc2)cc1 | 31 nM
CC(=O)Nc1ccc(OC[C@H](O)CN[C@H](C)CCCCC(=O)Nc2ccc(C(F)(F)F)cc2)cc1 | 240 nM
CC(=O)Nc1ccc(OC[C@H](O)CN[C@@H](C)CCCCC(=O)Nc2ccc(C)cc2)cc1 | 2620 nM
CC(=O)Nc1ccc(OCC(O)CNC(C)CCCCC(=O)Nc2ccc(C(F)(F)F)cc2)cc1 (stereo unspecified) | 130 nM
CC(=O)Nc1ccc(OCC(O)CNC(C)CCCCC(=O)Nc2ccc(C)cc2)cc1 (stereo unspecified) | 260 nM
CC(=O)Nc1ccc(OC[C@@H](O)CN[C@@H](C)CCCCC(=O)Nc2ccc(C(F)(F)F)cc2)cc1 | 350 nM
CC(=O)Nc1ccc(OC[C@@H](O)CN[C@@H](C)CCCCC(=O)Nc2ccc(C)cc2)cc1 | 1580 nM
CC(=O)Nc1ccc(OC[C@H](O)CN[C@H](C)CCCCC(=O)Nc2ccc(C)cc2)cc1 | 1990 nM
CC(=O)Nc1ccc(OC[C@H](O)CN[C@@H](C)CCCCC(=O)Nc2ccc(C(F)(F)F)cc2)cc1 (mixture of isomers) | 6700 nM
CC(=O)Nc1ccc(OCC(O)CNC(C)C)cc1 (stereo unspecified) [PRACTOLOL] | 700 nM

species on record: Rattus norvegicus; experiment: Relative potency(RP) was determined for the biological activity determined in rat fat cells (Beta1); assay type: functional
Outline: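 Rat fat cells (β1), prepared as previously described, were assayed in vitro for antagonist inhibition of cAMP accumulation, with cAMP measured by radioimmunoassay. Ki values were calculated with the Cheng–Prusoff equation. Potency is expressed relative to the progenitor drug, which was tested alongside the individual stereoisomers and the stereoisomeric mixture.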

SMILES | Relative potency
CC(=O)Nc1ccc(OC[C@@H](O)CN[C@H](C)CCCCC(=O)Nc2ccc(C)cc2)cc1 | 2.71
CC(=O)Nc1ccc(OC[C@@H](O)CN[C@H](C)CCCCC(=O)Nc2ccc(C(F)(F)F)cc2)cc1 | 22.6
CC(=O)Nc1ccc(OC[C@H](O)CN[C@H](C)CCCCC(=O)Nc2ccc(C(F)(F)F)cc2)cc1 | 2.92
CC(=O)Nc1ccc(OC[C@H](O)CN[C@@H](C)CCCCC(=O)Nc2ccc(C)cc2)cc1 | 0.267
CC(=O)Nc1ccc(OCC(O)CNC(C)CCCCC(=O)Nc2ccc(C(F)(F)F)cc2)cc1 (stereo unspecified) | 7.8
CC(=O)Nc1ccc(OCC(O)CNC(C)CCCCC(=O)Nc2ccc(C)cc2)cc1 (stereo unspecified) | 2.71
CC(=O)Nc1ccc(OC[C@@H](O)CN[C@@H](C)CCCCC(=O)Nc2ccc(C(F)(F)F)cc2)cc1 | 2
CC(=O)Nc1ccc(OC[C@@H](O)CN[C@@H](C)CCCCC(=O)Nc2ccc(C)cc2)cc1 | 0.442
CC(=O)Nc1ccc(OC[C@H](O)CN[C@H](C)CCCCC(=O)Nc2ccc(C)cc2)cc1 | 0.351
CC(=O)Nc1ccc(OC[C@H](O)CN[C@@H](C)CCCCC(=O)Nc2ccc(C(F)(F)F)cc2)cc1 (mixture of isomers) | 0.104
